Here are results for five compounds from ChEMBL document CHEMBL3393022, “Ligand-induced conformational change of Plasmodium falciparum AMA1 detected using 19F NMR” (J Med Chem, 2014).

The target of experiment [1] is T1, Apical membrane antigen 1 (Plasmodium falciparum (isolate 3D7)) (UniProt Q7KQK5).
T1 sequence (whole entry): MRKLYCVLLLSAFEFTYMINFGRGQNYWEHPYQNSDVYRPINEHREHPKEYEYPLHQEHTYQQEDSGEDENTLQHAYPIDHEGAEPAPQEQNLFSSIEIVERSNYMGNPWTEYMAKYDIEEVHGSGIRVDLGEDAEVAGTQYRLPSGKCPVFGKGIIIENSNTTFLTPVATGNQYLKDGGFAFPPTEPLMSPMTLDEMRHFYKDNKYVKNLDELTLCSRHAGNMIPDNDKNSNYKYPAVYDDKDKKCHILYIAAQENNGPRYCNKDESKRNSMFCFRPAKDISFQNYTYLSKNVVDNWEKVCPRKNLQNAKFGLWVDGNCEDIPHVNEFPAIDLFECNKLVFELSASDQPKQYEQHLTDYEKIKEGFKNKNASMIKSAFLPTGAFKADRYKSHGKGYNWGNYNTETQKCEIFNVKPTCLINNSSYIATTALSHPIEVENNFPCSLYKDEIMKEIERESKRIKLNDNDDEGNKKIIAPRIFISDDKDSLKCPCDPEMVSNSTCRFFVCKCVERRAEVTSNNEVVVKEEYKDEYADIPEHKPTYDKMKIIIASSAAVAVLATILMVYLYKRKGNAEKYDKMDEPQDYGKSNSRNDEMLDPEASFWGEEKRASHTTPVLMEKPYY
Description: Binding affinity to Plasmodium falciparum 3D7 5F-Trp-tagged AMA1 F367W mutant at 1 and 3 mM by 19F-NMR spectroscopy in presence of R1/RON2L. In a few lines: (§1)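 5F-Trp-labelled 3D7 PfAMA1(108–434) F367W from E. coli BL21(DE3), induced with 1 mM IPTG for 3 h after glyphosate/Phe/Tyr/5F-Trp, refolded and purified into 20 mM phosphate pH 7.4. Small-molecule ligands were added from 100 mM stocks in H2O, ethanol or DMSO to 1 and 3 mM. 19F spectra: 2K scans, 8K complex points, 150 ppm sweep width, under 40 min, compared with free protein.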

For experiment [2], the target named is T1, Apical membrane antigen 1 (Plasmodium falciparum (isolate 3D7)). The experiment in a line: Binding affinity to Plasmodium falciparum 3D7 5F-Trp-tagged AMA1 assessed as downfield shifts of W110 peak by 19F-NMR spectroscopy in presence of R1/RON2L.
For experiment [3] the target is unchanged. Description: Binding affinity to Plasmodium falciparum 3D7 5F-Trp-tagged AMA1 F367W mutant assessed as decrease in the W367 line width at 1 and 3 mM by 19F-NMR spectroscopy in presence of R1/RON2L. In a few lines: as §1
The target in experiment [4] is T2, Apical membrane antigen 1 (Plasmodium falciparum (isolate 3D7), UniProt Q7KQK5).
T2 sequence (Q7KQK5 whole entry): T1 sequence (whole entry)
Description: Binding affinity to Plasmodium falciparum 3D7 AMA1 (108 to 434) expressed in Escherichia coli BL21(DE3) by SPR analysis. In a few lines: (§2)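 SPR at 25 °C in PBS–0.1% Tween, flow 30 μL/min, with AMA1 immobilised on a GLC chip. Peptides were injected for 8 min at 50–3.125 nM, with 800 s dissociation. A lane without AMA1 and buffer or DMSO signals were subtracted. Regeneration used 0.85% phosphoric acid.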
For orientation: Surface plasmon resonance follows binding to a sensor surface in real time, without labels.

For experiment [5], the target named is Apical membrane antigen 1 (Plasmodium falciparum (isolate 3D7), UniProt Q7KQK5). Description: Binding affinity to Plasmodium falciparum 3D7 AMA1 373W insertion mutant expressed in Escherichia coli BL21(DE3) by SPR analysis. In a few lines:
as §2

Experiment [6] addresses Apical membrane antigen 1 (Plasmodium falciparum (isolate 3D7), UniProt Q7KQK5, F367W). Description: Binding affinity to Plasmodium falciparum 3D7 AMA1 F367W mutant expressed in Escherichia coli BL21(DE3) at 1 and 3 mM by SPR analysis.

Active and inactive are the calls of the source. The rule behind the calls is not given here. Residues, ends and D or L forms follow the SMILES beside them.

As for `Nc1cc(N)cc(-c2nc3ccccc3[nH]2)c1`, the outcome in experiment [1] and in experiment [2] was Active. In addition, the outcome in experiment [3] was inactive.
Usually Kd stands for the equilibrium constant for the complex coming apart. `CC[C@H](C)[C@H](NC(=O)[C@H](CCC(N)=O)NC(=O)[C@H](CCC(N)=O)NC(=O)[C@@H]1CCCN1C(=O)[C@@H]1CCCN1C(=O)[C@H](CO)NC(=O)[C@H](CCSC)NC(=O)[C@H](CCCNC(=N)N)NC(=O)[C@@H](NC(=O)[C@@H](NC(=O)[C@H](Cc1ccccc1)NC(=O)[C@@H](N)CS)[C@@H](C)O)[C@@H](C)O)C(=O)N[C@@H](CS)C(=O)O` (H-CFTTRMSPPQQIC-OH): the affinity in experiment [4], expressed as Kd, was 40000 nM. The result in experiment [2] was Active.
With `Cc1nc(N)sc1-c1ccc(N)cc1`, the Activity result in experiment [2] and in experiment [3] was “Dose-dependent effect” each time.
As for H-VFAEFLPLFSKFGSRMHILK-OH, the equilibrium dissociation constant (Kd) came to 23 nM in experiment [4], 50 nM in experiment [5] and 20 nM in experiment [6]. Also, the outcome in experiment [2] was Active.
On to `Nc1ccc2nc(N3CCCCC3)[nH]c2c1`, for which the result in experiment [1] was Active. Besides, in experiment [2], the Activity entry is “Dose-dependent effect”. In addition, the result in experiment [3] was inactive.
